Experimental data as given in ChEMBL document CHEMBL3046889, “Structure-activity relationships of phenylcyclohexene and biphenyl antitubulin compounds against plant and mammalian cells” (Bioorg Med Chem Lett, 2001).
Calls of active or inactive are those of the source. No cut-off for these calls is given here.

Experiments:
Nicotiana tabacum [1] = assay: Inhibition of Nicotiana tabacum (tobacco) root growth assessed as inhibition of root elongation; format: functional, organism-based
Summary of the method: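 In vitro tobacco root growth assay on germinating seeds; root elongation scored, EC50 derived.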

HCT-116 = assay: Antitumor activity against Homo sapiens (human) HCT116 cells; format: functional, cell-based
Summary of the method: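 Cytotoxicity toward human HCT116 colon cancer cells measured by sulforhodamine B assay in 96-well format.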

Nicotiana tabacum [2] = assay: Mitotic arrest in Nicotiana tabacum (tobacco) root suspension-cultured cells assessed as accumulation of cells in metaphase by cytological staining assay; format: functional
Summary of the method: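 Suspension-cultured tobacco cells were treated with the compound, and their chromosomes were cytologically stained. The read-out was mitotic index, meaning the fraction of cells in mitosis, with arrest scored as cells accumulating in metaphase.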

Tubulin (Bos taurus) [3] = assay: Inhibition of Bos taurus (bovine) brain tubulin polymerization at 200 uM
Tubulin (Bos taurus) [4] = assay: Displacement of [3H]colchicine from Bos taurus (bovine) brain tubulin by competition assay

COc1cccc([C@@H]2CC=CC[C@H]2[N+](=O)[O-])c1 (racemic)
EC50 (Nicotiana tabacum [1]; Nicotiana tabacum): 3.78 µM
EC50 (HCT-116; Homo sapiens, HCT-116): 143 µM

COc1ccc(-c2ccccc2[N+](=O)[O-])c(OC)c1OC
EC50 (Nicotiana tabacum [1]; Nicotiana tabacum): 52 µM
EC50 (HCT-116; Homo sapiens, HCT-116): 19.6 µM

COc1ccc([C@H]2CC=CC[C@H]2C#N)c(OC)c1OC (single isomer, unassigned)
EC50 (HCT-116; hct-116): 142 µM

COc1ccc(-c2ccc(OC)c(OC)c2OC)cc1 [2,3,4,4'-TETRAMETHOXYBIPHENYL]
EC50 (Nicotiana tabacum [1]; Nicotiana tabacum): > 100 µM
EC50 (HCT-116; Homo sapiens, HCT-116): 1.52 µM

COc1ccc([C@@H]2CC=CC[C@H]2[N+](=O)[O-])c(OC)c1OC (racemic) [listing 1 of 2 here]
Activity (Nicotiana tabacum [2]): Active
inhibition (Tubulin (Bos taurus) [3]): Active
inhibition (Tubulin (Bos taurus) [4]): Active

COc1ccc(C2CC=CCC2C#N)c(OC)c1OC (mixture of isomers)
inhibition (Tubulin (Bos taurus) [3]): Active
EC50 (Nicotiana tabacum [1]; Nicotiana tabacum): 2.29 µM
EC50 (HCT-116; Homo sapiens, HCT-116): 113 µM

COc1ccc(-c2ccc(OC)c(OC)c2OC)c([N+](=O)[O-])c1
EC50 (Nicotiana tabacum [1]; Nicotiana tabacum): > 100 µM
EC50 (HCT-116; Homo sapiens, HCT-116): 2.65 µM

COc1cc2c(c(OC)c1OC)-c1ccc(OC)c(=O)cc1[C@@H](NC(C)=O)CC2 [COLCHICINE]
Activity (Nicotiana tabacum [2]): Active
EC50 (Nicotiana tabacum [1]; Nicotiana tabacum): 356 µM
EC50 (HCT-116; Homo sapiens, HCT-116): 0.02 µM

COc1ccc([C@H]2CC=CC[C@@H]2C#N)c(OC)c1OC (single isomer, unassigned; enantiomer II)
EC50 (Nicotiana tabacum [1]): 7.17 µM
EC50 (HCT-116; hct-116): 47 µM

COc1ccc([C@H]2CC=CC[C@@H]2C#N)c(OC)c1OC (single isomer, unassigned; enantiomer I)
EC50 (Nicotiana tabacum [1]): 0.667 µM
EC50 (HCT-116; hct-116): 136 µM

COc1ccc([C@@H]2CC=CC[C@H]2[N+](=O)[O-])c(OC)c1OC (single isomer, unassigned; enantiomer I)
EC50 (Nicotiana tabacum [1]): 0.1 µM
EC50 (HCT-116; hct-116): 79 µM

COc1ccc([C@@H]2CC=CC[C@H]2[N+](=O)[O-])c(OC)c1OC (single isomer, unassigned)
EC50 (Nicotiana tabacum [1]): 1.96 µM
EC50 (HCT-116; Homo sapiens, HCT-116): 71 µM

COc1ccc(-c2ccc(OC)c(OC)c2OC)c(C#N)c1
EC50 (Nicotiana tabacum [1]; Nicotiana tabacum): > 100 µM
EC50 (HCT-116; Homo sapiens, HCT-116): 0.58 µM

COc1ccc([C@H]2CC=CC[C@H]2C#N)c(OC)c1OC (single isomer, unassigned; enantiomer II)
EC50 (Nicotiana tabacum [1]; Nicotiana tabacum): > 25 µM
EC50 (HCT-116; hct-116): 45 µM

COc1ccc([C@@H]2CC=CC[C@H]2[N+](=O)[O-])c(OC)c1OC (racemic) [listing 2 of 2 here]
EC50 (Nicotiana tabacum [1]): 0.27 µM
EC50 (HCT-116; hct-116): 85 µM

COc1ccc(-c2ccc(OC)c(OC)c2OC)c(C)c1
EC50 (Nicotiana tabacum [1]; Nicotiana tabacum): > 100 µM
EC50 (HCT-116; Homo sapiens, HCT-116): 0.78 µM

COc1ccc(-c2ccccc2C#N)c(OC)c1OC
EC50 (Nicotiana tabacum [1]; Nicotiana tabacum): > 100 µM
EC50 (HCT-116; Homo sapiens, HCT-116): 13.8 µM

O=[N+]([O-])[C@@H]1CC=CC[C@H]1c1ccccc1 (mixture of isomers)
EC50 (Nicotiana tabacum [1]; Nicotiana tabacum): > 100 µM
EC50 (HCT-116; Homo sapiens, HCT-116): 174 µM
